Measured values as given in ChEMBL document CHEMBL1649090, “Discovery of (7R)-14-cyclohexyl-7-{[2-(dimethylamino)ethyl](methyl) amino}-7,8-dihydro-6H-indolo[1,2-e][1,5]benzoxazocine-11-carboxylic acid (MK-3281), a potent and orally bioavailable finger-loop inhibitor of the hepatitis C virus NS5B polymerase” (J Med Chem, 2011).

How the values were obtained:
[1] = tested on: Hepatitis C virus; experiment: Antiviral activity against HCV1b infected in human Huh-7 cells assessed as inhibition of viral RNA replication after 96 hrs by ELISA assay in presence of 10% fetal calf serum; format: functional, organism-based, Hepacivirus hominis; conditions: genotype 1b, Huh-7, 96 h
[2] = tested on: Hepatitis C virus; experiment: Inhibition of HCV1b NS5B delta21 polymerase after 1 hr; format: single protein, Hepatitis C virus subtype 1b
In short: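 Enzyme inhibition IC50 measured on genotype 1b HCV NS5B polymerase truncated by 21 C-terminal residues (ΔC21).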

[3] = tested on: Hepatitis C virus; experiment: Antiviral activity against HCV1b infected in human Huh-7 cells assessed as inhibition of viral RNA replication after 96 hrs by ELISA assay in presence of 50% normal human serum; format: functional, organism-based, Hepacivirus hominis; conditions: genotype 1b, Huh-7, 96 h
[4] = Fraction unbound in human plasma; format: ADME, cell-free
[5] = tested on: Hepatitis C virus; experiment: Ratio of EC50 for HCV1b to EC50 for HCV1b in presence of 50% normal human serum; format: functional, Hepacivirus hominis, genotype 1b
[6] = Ratio of drug level in liver to plasma in Sprague-Dawley rat liver at 3 mg/kg, po after 6 hrs; format: ADME, organism-based; set-up: dose 3 mg/kg, route oral
In short: (§1)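 Sprague-Dawley rats (n = 3) received the compound as its TFA salt in DMSO/PEG400/water 20%/60%/20%, as a single iv dose of 3 mg/kg or a single oral dose of 3 mg/kg. Liver tissue and plasma concentrations were measured 6 h after the oral dose.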

[7] = Clearance in Sprague-Dawley rat at 3 mg/kg, iv; format: ADME, organism-based; set-up: dose 3 mg/kg, route intravenous; conditions: in vivo; in short: as §1
[8] = Half life in Sprague-Dawley rat at 3 mg/kg, iv; format: ADME, organism-based; set-up: dose 3 mg/kg, route intravenous; conditions: in vivo; in short: as §1
[9] = Volume of distribution in Sprague-Dawley rat at 3 mg/kg, iv; format: ADME, organism-based; set-up: dose 3 mg/kg, route intravenous; conditions: in vivo
In short: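 Sprague-Dawley rats (n = 3) received a single 3 mg/kg iv dose, given as the TFA salt, in DMSO/PEG400/water 20%/60%/20%. Plasma clearance, half-life and volume of distribution were derived.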

[10] = Cmax in Sprague-Dawley rat at 3 mg/kg, po; format: ADME, organism-based; set-up: dose 3 mg/kg, route oral; conditions: in vivo; in short: as §1
[11] = AUC in Sprague-Dawley rat at 3 mg/kg, po; format: ADME, organism-based; set-up: dose 3 mg/kg, route oral; conditions: plasma
In short: (§2)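 Single-dose rat PK with the compound given as its TFA salt to Sprague-Dawley rats (n = 3) in DMSO/PEG400/water 20%/60%/20%. Dosing was 3 mg/kg iv and 3 mg/kg po.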

[12] = Drug level in Sprague-Dawley rat liver at 3 mg/kg, po after 6 hrs; format: ADME, organism-based; set-up: dose 3 mg/kg, route oral; conditions: read-out: Drug uptake; in short: as §1
[13] = Intrinsic clearance in rat liver microsomes assessed per mg of protein; format: ADME, Microsome
[14] = Intrinsic clearance in dog liver microsomes assessed per mg of protein; format: ADME, Canis lupus familiaris, Microsome
[15] = Intrinsic clearance in human liver microsomes assessed per mg of protein; format: ADME, Microsome
[16] = Oral bioavailability in Sprague-Dawley rat at 3 mg/kg; format: ADME, organism-based; conditions: in vivo; in short: as §2

SMILES: CC(C)N1CC[C@H](N2CCn3c(c(C4CCCCC4)c4sc(C(=O)O)cc43)-c3ccccc3C2)C1
- EC50 [1]: 150 nM
- IC50 [2]: 19 nM

SMILES: O=C(O)c1ccc2c(C3CCCCC3)c3n(c2c1)CCCOc1ccccc1-3
- EC50 [1]: 2740 nM
- IC50 [2]: 42 nM

SMILES: CN(C)CC(=O)N(C)C1COc2ccccc2-c2c(C3CCCCC3)c3ccc(C(=O)O)cc3n2C1 (stereo not drawn)
- EC50 [1]: 73 nM
- IC50 [2]: 31 nM
- EC50 [3]: 743 nM
- fraction unbound [4]: 0.005
- Ratio EC50 [5]: 10

SMILES: CN(C)CCN(C)[C@@H]1COc2ccccc2-c2c(C3CCCCC3)c3ccc(C(=O)O)cc3n2C1
- EC50 [1]: 338 nM
- IC50 [2]: 35 nM
- EC50 [3]: 1680 nM
- Ratio EC50 [5]: 3

SMILES: CN(C)CCO[C@@H]1COc2ccccc2-c2c(C3CCCCC3)c3ccc(C(=O)O)cc3n2C1
- EC50 [1]: 78 nM
- IC50 [2]: 19 nM
- EC50 [3]: 493 nM
- Ratio EC50 [5]: 6

SMILES: CN(C)CCO[C@H]1COc2ccccc2-c2c(C3CCCCC3)c3ccc(C(=O)O)cc3n2C1
- EC50 [1]: 432 nM
- IC50 [2]: 72 nM
- EC50 [3]: 1410 nM

SMILES: CC(C)N1CC2(COc3ccccc3-c3c(C4CCCCC4)c4ccc(C(=O)O)cc4n3C2)C1
- EC50 [1]: 338 nM
- IC50 [2]: 30 nM
- EC50 [3]: 590 nM

SMILES: CN(C)CCN1CC2(COc3ccccc3-c3c(C4CCCCC4)c4ccc(C(=O)O)cc4n3C2)C1
- EC50 [1]: 80 nM
- IC50 [2]: 4 nM
- EC50 [3]: 454 nM

SMILES: O=C(O)c1ccc2c(C3CCCCC3)c3n(c2c1)CCCc1ccccc1-3
- EC50 [1]: 10400 nM
- IC50 [2]: 35 nM

SMILES: CCN(CC)C1CCN(C(=O)Cn2c(-c3ccc(Cl)cc3)c(C3CCCCC3)c3ccc(C(=O)O)cc32)CC1
- IC50 [2]: 48 nM
- Kp at 6 h [6]: 16

SMILES: CN(C)CCN1CCn2c(c(C3CCCCC3)c3ccc(C(=O)O)cc32)-c2ccccc2C1
- IC50 [2]: 27 nM
- clearance [7]: 61 mL/min/kg
- half-life [8]: 1.6 h
- Vd [9]: 5.1 L/kg
- Cmax [10]: 200 nM
- AUC [11]: 0.7 µM·h
- concentration at 6 h [12]: 640 nM
- microsomal CLint [13]: 100 µL/min/mg
- microsomal CLint [14]: 26 µL/min/mg
- microsomal CLint [15]: 5 µL/min/mg

SMILES: COc1ccc2c(c1)[C@H]1[C@@H](CCN1CCN(C)C)Cn1c-2c(C2CCCCC2)c2ccc(C(=O)O)cc21
- EC50 [1]: 29 nM
- IC50 [2]: 4 nM

SMILES: CN1CCN(CCN(C)C2COc3ccccc3-c3c(C4CCCCC4)c4ccc(C(=O)O)cc4n3C2)CC1 (racemic)
- EC50 [1]: 66 nM
- IC50 [2]: 8 nM
- EC50 [3]: 581 nM
- fraction unbound [4]: 0.011
- Ratio EC50 [5]: 9

SMILES: CNC1COc2ccccc2-c2c(C3CCCCC3)c3ccc(C(=O)O)cc3n2C1 (racemic)
- EC50 [1]: 1030 nM
- IC50 [2]: 51 nM
- EC50 [3]: 4980 nM

SMILES: CN(C)C1COc2ccccc2-c2c(C3CCCCC3)c3ccc(C(=O)O)cc3n2C1 (racemic)
- EC50 [1]: 570 nM
- IC50 [2]: 32 nM
- EC50 [3]: 2110 nM
- Ratio EC50 [5]: 4

SMILES: NCCNC1COc2ccccc2-c2c(C3CCCCC3)c3ccc(C(=O)O)cc3n2C1 (racemic)
- EC50 [1]: 591 nM
- IC50 [2]: 12 nM
- EC50 [3]: 1700 nM
- Ratio EC50 [5]: 4

SMILES: CN(C)CCNC1COc2ccccc2-c2c(C3CCCCC3)c3ccc(C(=O)O)cc3n2C1 (racemic)
- EC50 [1]: 173 nM
- IC50 [2]: 32 nM
- EC50 [3]: 856 nM
- clearance [7]: 21 mL/min/kg
- half-life [8]: 3 h
- Vd [9]: 3.2 L/kg
- Cmax [10]: 300 nM
- AUC [11]: 0.9 µM·h
- bioavailability [16]: 20%
- concentration at 6 h [12]: 1300 nM
- microsomal CLint [13]: 7 µL/min/mg
- microsomal CLint [14]: 7 µL/min/mg
- microsomal CLint [15]: 5 µL/min/mg
- Kp at 6 h [6]: 21
- Ratio EC50 [5]: 4

SMILES: CN(C)CCCNC1COc2ccccc2-c2c(C3CCCCC3)c3ccc(C(=O)O)cc3n2C1 (racemic)
- EC50 [1]: 258 nM
- IC50 [2]: 17 nM
- EC50 [3]: 1370 nM
- Ratio EC50 [5]: 4

SMILES: CN1CCC(NC2COc3ccccc3-c3c(C4CCCCC4)c4ccc(C(=O)O)cc4n3C2)CC1 (racemic)
- EC50 [1]: 224 nM
- IC50 [2]: 21 nM
- EC50 [3]: 1130 nM
- Ratio EC50 [5]: 4

SMILES: COCCNC1COc2ccccc2-c2c(C3CCCCC3)c3ccc(C(=O)O)cc3n2C1 (racemic)
- EC50 [1]: 2480 nM
- IC50 [2]: 63 nM

SMILES: CN(C)C(=O)CNC1COc2ccccc2-c2c(C3CCCCC3)c3ccc(C(=O)O)cc3n2C1 (racemic)
- EC50 [1]: 766 nM
- IC50 [2]: 51 nM
- EC50 [3]: > 5000 nM

SMILES: CN(C)CC(=O)NC1COc2ccccc2-c2c(C3CCCCC3)c3ccc(C(=O)O)cc3n2C1 (racemic)
- EC50 [1]: 170 nM
- IC50 [2]: 47 nM
- EC50 [3]: 1430 nM

SMILES: CN(C)CCN(C)C1COc2ccccc2-c2c(C3CCCCC3)c3ccc(C(=O)O)cc3n2C1 (racemic)
- EC50 [1]: 73 nM
- IC50 [2]: 15 nM
- EC50 [3]: 313 nM
- fraction unbound [4]: 0.027

SMILES: CN1CCN(C2COc3ccccc3-c3c(C4CCCCC4)c4ccc(C(=O)O)cc4n3C2)CC1 (racemic)
- EC50 [1]: 120 nM
- IC50 [2]: 10 nM
- EC50 [3]: 361 nM

SMILES: CNCCN(C)C1COc2ccccc2-c2c(C3CCCCC3)c3ccc(C(=O)O)cc3n2C1 (racemic)
- EC50 [1]: 83 nM
- IC50 [2]: 9 nM
- EC50 [3]: 550 nM

SMILES: CN(CCN1CCCC1)C1COc2ccccc2-c2c(C3CCCCC3)c3ccc(C(=O)O)cc3n2C1 (racemic)
- EC50 [1]: 99 nM
- IC50 [2]: 11 nM
- EC50 [3]: 335 nM

SMILES: CN(CCN1CCOCC1)C1COc2ccccc2-c2c(C3CCCCC3)c3ccc(C(=O)O)cc3n2C1 (racemic)
- EC50 [1]: 90 nM
- IC50 [2]: 10 nM
- EC50 [3]: 312 nM

SMILES: CCN(CCN(C)C)C1COc2ccccc2-c2c(C3CCCCC3)c3ccc(C(=O)O)cc3n2C1 (racemic)
- EC50 [1]: 153 nM
- IC50 [2]: 11 nM
- EC50 [3]: 1030 nM
- Ratio EC50 [5]: 7

SMILES: CC(C)N(CCN(C)C)C1COc2ccccc2-c2c(C3CCCCC3)c3ccc(C(=O)O)cc3n2C1 (racemic)
- EC50 [1]: 138 nM
- IC50 [2]: 34 nM
- EC50 [3]: 1200 nM
- Ratio EC50 [5]: 7
